From PubChem BioAssay
MITF act – activators of MITF-driven TRPM1 promoter reporter, primary screen, cell-based, SK-MEL-5, luciferase, single point; SK-MEL-5 TRPM1-promoter luciferase, 24 h; % of positive control, neutral wells = 0; AID 588334, 2011; activation, % at 12.5 µM; 300,000 compounds, 0.75% hits;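 active = mean activation of at least 80% with every replicate also reaching 80%; inconclusive = mean reaches 80% but some replicate falls short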;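 also: 0% = neutral control wells and 100% = parthenolide positive control wells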
ERAP1 inh – human ERAP1 aminopeptidase inhibitors, primary screen, biochemical, single point, plate reader. Endoplasmic reticulum aminopeptidase 1 (Homo sapiens), Q9NZ08. 340,000 compounds, 0.15% hits. recombinant ERAP1, Leu-AMC fluorescence, 60 min. inhibition, % at 10.7 µM;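 active = mean replicate inhibition of at least 30%, or all replicates individually reaching that 30% level; inactive = mean below 30% and not every replicate reaching it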;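 also: 0% = neutral control wells and 100% = L-leucinethiol positive control wells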
Target sequence (Q9NZ08 whole entry, looked up): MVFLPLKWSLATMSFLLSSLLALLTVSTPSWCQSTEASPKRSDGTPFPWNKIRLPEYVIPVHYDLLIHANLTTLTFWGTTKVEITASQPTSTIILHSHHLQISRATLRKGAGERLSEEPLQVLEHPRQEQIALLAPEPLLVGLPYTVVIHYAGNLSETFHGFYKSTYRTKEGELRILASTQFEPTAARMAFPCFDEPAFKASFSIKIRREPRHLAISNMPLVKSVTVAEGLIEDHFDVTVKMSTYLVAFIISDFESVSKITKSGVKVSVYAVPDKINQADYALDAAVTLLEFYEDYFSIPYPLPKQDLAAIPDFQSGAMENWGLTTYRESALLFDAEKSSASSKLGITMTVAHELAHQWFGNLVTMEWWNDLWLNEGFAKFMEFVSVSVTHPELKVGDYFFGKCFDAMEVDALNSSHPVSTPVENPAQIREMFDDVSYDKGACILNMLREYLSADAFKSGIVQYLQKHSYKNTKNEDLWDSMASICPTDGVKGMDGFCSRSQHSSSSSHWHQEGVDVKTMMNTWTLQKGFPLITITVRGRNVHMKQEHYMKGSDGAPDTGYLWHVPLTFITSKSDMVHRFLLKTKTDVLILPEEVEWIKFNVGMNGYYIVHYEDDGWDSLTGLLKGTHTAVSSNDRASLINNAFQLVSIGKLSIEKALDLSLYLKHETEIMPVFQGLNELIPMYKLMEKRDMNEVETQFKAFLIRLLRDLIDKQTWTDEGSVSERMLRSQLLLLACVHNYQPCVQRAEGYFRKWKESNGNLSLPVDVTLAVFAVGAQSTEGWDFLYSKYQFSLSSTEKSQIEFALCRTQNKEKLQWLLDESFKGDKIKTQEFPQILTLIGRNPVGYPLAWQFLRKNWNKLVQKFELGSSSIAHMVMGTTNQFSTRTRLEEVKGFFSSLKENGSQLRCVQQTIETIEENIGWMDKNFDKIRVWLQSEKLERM
esBAF inh – Bmi1 luciferase reporter increase in mESCs, primary screen, esBAF inhibitor project, mouse ES cells, Bmi1 luciferase knock-in, single point | 24 h; 100% = twice the neutral-well signal | reporter increase, % at 12.5 µM | 350,000 compounds, 2% hits; in the data active = activation above about 40%; inconclusive = no clear call, values can overlap the other calls;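 also: 0% = median of the plate's neutral control wells and 100% = double that signal; a rise in the Bmi1 reporter signal indicates esBAF inhibition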
Cneo AK release – Cryptococcus neoformans cell lysis inducers, primary screen, AK release luminescence, single concentration. C. neoformans lysis, adenylate kinase release luminescence, 4 h; normalised: neutral wells 0, clomiphene wells 100. lysis activity, % at 15 µM. 360,000 compounds, 0.2% hits. AID 651654, 2012;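 active = mean lysis activity across replicates of at least 80%, whatever share of replicates individually reach that level; inactive = mean lysis activity below 80%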
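Test system: log-phase Cryptococcus neoformans yeast cells; Quantity: yeast cell density of 5 × 10^6 cells/mL; Buffer or medium: YPD; Doses: single compound concentration per well; Timing: 4 h at 37 °C static, read 1 h later; Measured by: AK luminescence; Read-out basis: lysis from increased AK signal; Control set: Clomiphene as positive control.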
Wnt bcat act – Wnt/beta-catenin pathway activators, primary screen, cell-based, plate reader, single point. Wnt/beta-catenin reporter cell assay, activator. activation, % at 9.35 µM. 300,000 compounds, 1.2% hits; in the data active = activation above about 30%, passing the limit was not always enough; inconclusive = no clear call, values can overlap the other calls;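 also: 0% = neutral control wells and 100% = positive control wells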
Env fusion inh – inhibitors of HIV-1 Env-driven cell-cell fusion, primary screen, HeLa-JRFL effector, CEM21 target cells, luciferase | inhibition, % at 12.3 µM | 360,000 compounds, 1.1% hits | AID 651610, 2012;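 active = mean replicate inhibition score of at least 50 and every replicate individually at or above 50; inconclusive = only one of the two criteria met; inactive = mean below 50 and not all replicates reaching 50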;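 also: 0% = plate neutral controls and 100% = maraviroc near 300 nM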
Active calls of the source: *; ? = inconclusive; nt = no result given; [ ] = remark or other dose. Only some compounds are listed: those with a hit (about 3.5% of all), similar ones and a draw of the others.

SMILES	MITF act	ERAP1 inh	esBAF inh	Cneo AK release	Wnt bcat act	Env fusion inh
Cc1cccc(C)c1-n1nnnc1C(c1ccnc2ccccc12)N(CCC#N)Cc1ccccc1 (stereo unspecified)	nt	-1	nt	nt	-3	7
COc1ccccc1NC(=O)N[C@H]1CC[C@@H](CC(=O)N2CCC(Cc3ccccc3)CC2)O[C@H]1CO	nt	2	8	3	nt	-280[16.7 µM]
CCSc1nc2c(cnn2-c2ccccc2)c(=O)n1N	nt	-2	nt	-2	11	-12
CC(C)NC(=O)N(C)C[C@H]1Oc2ncc(C#CCC3CCCC3)cc2C(=O)N([C@H](C)CO)C[C@@H]1C	nt	2	2	4	nt	-27[16.7 µM]
CCOc1ccc(/C=C/C(=O)c2ccccc2)cc1OC	44	nt	nt	nt	76*	2
CCc1cnc(N2[C@@H](C#N)[C@H](c3ccc(C#Cc4ccccc4F)cc3)[C@@H]2CO)s1	nt	-1	11	1	nt	59*[16.7 µM]
C[C@H](CO)N1C[C@H](C)[C@H](CN(C)S(=O)(=O)c2cccs2)OCCCC[C@H](C)Oc2ccc(NC(=O)C3CCCCC3)cc2C1=O	nt	1	7	1	nt	-315[16.7 µM]
COc1ccc(S(=O)(=O)Nc2ccc3c(c2)C(=O)N([C@H](C)CO)C[C@H](C)[C@H](CN(C)C(=O)NC(C)C)OCCCC[C@H](C)O3)cc1	nt	-1	2	1	nt	-27[16.7 µM]
CCc1ccc(OCCOC(=O)Nc2ccccc2)cc1	nt	1	-3	-4	0	10
C[C@@H]1CCCCO[C@H](CN(C)Cc2ccc(C(=O)O)cc2)[C@@H](C)CN([C@H](C)CO)C(=O)c2cc(NC(=O)Nc3ccc4c(c3)OCO4)ccc2O1	nt	-1	-5	43	nt	5[16.7 µM]
O=C1c2ccccc2/C(=C\c2ccc3[nH]ccc3c2)N1c1ccccc1	26	0	45*	-3	26	-65
Cc1ccc(NC(=O)CNc2ccc(Cl)c(Cl)c2)cc1S(=O)(=O)N(C)C	-30	1	8	2	-1	20
Cc1nn(C)c(C)c1C(C)NC(=O)c1cc(COc2ccc(F)c(F)c2)on1 (stereo unspecified)	56	3	51*	1	1	-18
CCOc1ccccc1CNc1ncnc2ccc(-c3c(C)noc3C)cc12	-32	-2	-52	-1	1	70*
O=C(Nc1ccccn1)Nc1ccccc1Cl	nt	2	53*	0	11	-45
COc1ccc(C(=O)Nc2ccc(Cl)c(Cl)c2)c(OC)n1	46	nt	66*	-1	16	nt
C[C@@H]1CCCCO[C@H](CN(C)C(=O)NC2CCCCC2)[C@@H](C)CN([C@@H](C)CO)C(=O)c2cc(NC(=O)Nc3ccc(C(F)(F)F)cc3)ccc2O1	nt	-6	-13	1	nt	39[16.7 µM]
Cn1cc([N+](=O)[O-])c(C(=O)Nc2ccc(C(=O)N3CCCCC3)cc2)n1	-8	0	nt	nt	-1	6
O=[N+]([O-])c1ccc(NN=Cc2ccc(O)cc2O)nc1	1	2	-25	0	9	-43
C[C@@H]1CN([C@@H](C)CO)C(=O)c2cc(C3=CCCCC3)cnc2O[C@@H]1CN(C)C(=O)Cc1cccnc1	nt	2	0	1	nt	20[16.7 µM]
CN1CCc2ccccc2Cc2[nH]c3ccccc3c2CC1	-5	2	6	1	-2	71*
N#Cc1cccc(-c2ccc(C3[C@H]4CNC[C@@H]3N4Cc3ccc4c(c3)OCO4)cc2)c1 (stereo partly specified)	nt	1	nt	nt	nt	nt
COc1ccc2c3c([nH]c2c1)[C@@H](CO)N(C(=O)CC1CC1)CC31CCN(C(=O)c2ccccc2)CC1	nt	2	nt	nt	nt	nt
O=C(NC1CCCCC1)c1cc(-c2ccco2)on1	24	3	5	-2	26	nt
Cc1cccc(Cn2cc(SCC(=O)Nc3nccs3)c3ccccc32)c1	68	-2	65*	0	41*	-17
SMILES	MITF act	ERAP1 inh	esBAF inh	Cneo AK release	Wnt bcat act	Env fusion inh
Oc1oc(-c2ccccc2)nc1C=Nc1ccccc1	68	nt	nt	nt	13	-54
COc1ccc(NC(=O)CS(=O)(=O)Cc2nc(-c3ccc(C)cc3)oc2C)cc1	-9	1	nt	nt	-5	13
CC1CCCN(C(=O)COc2ccc3c(c2)OCO3)C1 (stereo unspecified)	33	-1	nt	-3	7	0
c1coc(-c2nc3c4ccccc4ccn3c2Cc2ccsc2)c1	nt	-3	nt	nt	10	63*
O=c1oc(-c2cccs2)nc2scc(-c3cccs3)c12	nt	nt	64*	0	11	nt
c1ccc(-c2nnsc2Sc2ccccn2)cc1	48	7	54*	nt	36*	-17
COCC(=O)Nc1ccc2c(c1)OC[C@H](C)N(C(=O)NC(C)C)C[C@H](C)[C@H](OC)CN(C)C2=O	nt	-1	-1	1	nt	3[16.7 µM]
O=C(CSc1nc2sc3c(c2c(=O)n1-c1ccccc1)CCCC3)NCc1ccco1	-33	-1	-12	3	-2	66*
CNC(=O)COc1ccc(Cl)c2cccnc12	-7	-2	-8	1	-1	-16
COc1ccc(-c2ccc(NC(=O)c3ccc(Br)o3)cc2)nn1	98*	2	27	0	31*	-67
Brc1ccc(-c2cn3c(n2)SCC3)cc1	66	-3	58*	-5	42*	-67
O=C(NCC[C@H]1CC[C@H](NC(=O)Nc2cc(F)ccc2F)[C@H](CO)O1)Nc1ccc(Cl)cc1	nt	1	43*	-6	nt	2[16.7 µM]
CC(=O)Oc1ccc2occ(C(=O)c3ccccc3)c2c1	nt	4	nt	-3	0	-15
CC(C)NC(=O)Nc1ccc2c(c1)C(=O)N([C@@H](C)CO)C[C@H](C)[C@H](CN(C)S(=O)(=O)c1cn(C)cn1)OCCCC[C@@H](C)O2	nt	-1	3	0	nt	-9[16.7 µM]
O=C(N[C@H]1CC[C@H](CCNS(=O)(=O)c2ccc(Cl)cc2)O[C@H]1CO)c1cnccn1	nt	0	-8	1	nt	8[16.7 µM]
Cc1cccc(NC(=O)CSCC(=O)Nc2cc(C(F)(F)F)ccc2N2CCOCC2)c1	nt	-3	-2	0	-2	69*
CCN1CCN(CCCNC(=O)c2ccc(NC(=O)C3=CSCCO3)cc2)CC1	7	0	8	1	1	-25
CC=Cc1ccc2n(c1=O)C[C@@H]1[C@@H](CO)[C@H](C(=O)Nc3ccc(-c4ccccc4)cc3)N(CC)[C@H]21 (mixture of isomers)	nt	2	21	60	nt	nt
CNS(=O)(=O)c1ccc(NCC2COc3ccccc3O2)c([N+](=O)[O-])c1 (stereo unspecified)	15	nt	44*	-2	nt	29
O=C(N/N=C\c1cn(-c2ccccc2)nc1-c1ccccc1)c1ccc(Br)o1	-13	nt	30	-2	-2	nt
CNC(=S)Nc1ccc(OCc2ccccc2)cc1	19	4	41*	-1	2	-20
